A selection: hits, their analogues and other compounds. The true share with any hit is near 4.4%.
HSF1 inhib – HSF1 inhibition; NIH3T3-HGL HSE-luciferase, MG132-induced, luminescence 8 h; active compounds read low; activity change, negative = inhibition, % at 7.5 µM (by protocol); 0.77% of 300,000 active; AID 2098;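 active means more than half of replicate wells show activity change below -50%, luminescence cut by over half; inconclusive means some wells, but at most half, below -50%; inactive means no replicate well below -50%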;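 further: luciferase reports HSF-1 transcriptional activity via heat shock element; 0% = median of DMSO wells and -100% = zero luminescence signal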
HSF1 activator – increases HSF-1 driven luciferase reporter signal. NIH3T3-HGL HSF-1 luciferase reporter, MG132, 8 h; 100% = twice DMSO control signal. activation, % at 9 µM. 1.7% of 300,000 active;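 active means mean replicate activation of at least 50% with a set share of replicates each reaching 50%; inconclusive means only one of those two conditions met; inactive means mean below 50% and too few replicates reaching it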;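 further: 0% = median of the neutral control wells and 100% = twice that signal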
Calb FLC – C. albicans growth modulation with fluconazole; C. albicans CaCi-2 + fluconazole, Alamar Blue growth, 48 h; 0.57% of 300,000 active; growth inhibition, % (test concentration not listed); AID 1979;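 active means growth inhibition above about 58% in most replicates, limit read from the data, passing the limit was not always enough; inconclusive means exactly half the replicates above a set limit; inactive means most replicates below a set limit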;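 further: all wells also contain fluconazole at 8 µg/ml as a sub-toxic cotreatment; 0% = median of DMSO wells and 100% = median of geldanamycin control wells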
T cruzi inh – T. cruzi replication inhibition. T. cruzi beta-gal in NIH3T3, luminescence, 90 h. inhibition, % (concentration not given with the values). 1.4% of 300,000 active. AID 1885;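 active means mean inhibition across valid replicates above about 55%, limit read from the data; inconclusive means mean below that limit but half or more replicates reach it; inactive means mean below it, under half of replicates reach it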;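 further: signal also drops with host cell toxicity which is not excluded here; 0% = plate median of DMSO wells and 100% = zero luminescence signal; higher percent means less beta-gal luminescence so fewer parasites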
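Test system: β-gal T. cruzi (Tulahuen C4) inside NIH/3T3 cells / Quantity: 5,000 cells/well / Measured by: luminescence from GalScreen with 0.05% NP40, read after 60 min / Medium: DMEM plus 2% FBS / Measure: parasite load inhibition, % / Reagent: Tulahuen C4 trypomastigotes, 5000/well / Schedule: co-culture of at least 90 h after 3 h attachment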
HIF act – HIF pathway transcriptional activation | activation, % at 7.5 µM (by protocol) | 0.32% of 300,000 active | U2OS HRE-luciferase reporter, luminescence; normalized: DMSO 0%, desferrioxamine 100%;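 active means mean activation of at least 10% of the iron chelator positive control signal, with at least half of replicates also reaching 10%; inconclusive means mean and replicate majority disagree about reaching 10%; inactive means mean and most replicates under 10%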
Numbers without * were called inactive.

Results for CCCCOc1ccc(C(=O)C(CN2CCOCC2)c2ccccc2)cc1 (stereo not given) ?
HSF1 inhib: 34.8; HSF1 activator: 36.0; Calb FLC: -3.0; T cruzi inh: 20.4; HIF act: -1.4

Results for CCCOc1ccc(N2C(=O)CC(N(CCc3ccc(OC)c(OC)c3)C(=S)Nc3ccccc3)C2=O)cc1 (stereo not given) ?
HSF1 inhib: 2.3; HSF1 activator: -6.9; Calb FLC: 13.7; T cruzi inh: 63.7*; HIF act: 0.2

What do the screens show for `Cc1cc(C(=O)Nc2ccc(Cl)cc2)c(C)n1-c1ccccc1`?
HSF1 inhib: -90.3*; HSF1 activator: -91.8; Calb FLC: 0.5; T cruzi inh: 11.5; HIF act: -3.9

Results for COc1cccc(CNC2CCCC2)c1 ?
HSF1 inhib: -3.8; HSF1 activator: -7.2; Calb FLC: 0.6; T cruzi inh: -0.2; HIF act: 0.1

How did N#C/C(=N\Nc1ccccc1[N+](=O)[O-])C(=N)N1CCCCC1 do in these assays?
HSF1 inhib: 34.7; HSF1 activator: 64.3*; Calb FLC: 6.0; T cruzi inh: 15.2; HIF act: -1.4

Results for CC1CCCN(Cc2c(O)ccc3c(=O)c(-c4nc5ccccc5s4)c(N)oc23)C1 (stereo not given) ?
HSF1 inhib: 8.1; HSF1 activator: 2.0; Calb FLC: 81.0*; T cruzi inh: 42.5; HIF act: 0.9

How did CSc1ncc(OCc2ccccc2)c(=O)[nH]1 do in these assays?
Calb FLC: 40.8

How did CCN(c1ccccc1)S(=O)(=O)c1ccc(OC)c(NC(=O)COc2ccc(C(C)=O)cc2)c1 do in these assays?
HSF1 inhib: -1.9; HSF1 activator: -9.8; Calb FLC: -10.2; T cruzi inh: 8.8; HIF act: 0.2

How did CC(C)(C)c1csc(NNC(=O)c2ccc(Br)cc2)n1 do in these assays?
HSF1 inhib: 0.5; HSF1 activator: -4.1; Calb FLC: -15.6; T cruzi inh: 42.2; HIF act: 11.5*

Results for Cc1cccc(C)c1OCc1nc2ccccc2c(=O)n1/N=C/c1ccc(OCC(=O)O)cc1 ?
HSF1 inhib: 22.5; HSF1 activator: 52.8*; Calb FLC: 8.0; T cruzi inh: -4.7; HIF act: -0.5

Results for COc1cc(OC)cc(C(=O)N[C@H](C(=O)Nc2ccc(S(=O)(=O)N(C)C)cc2)C(C)C)c1 ?
HSF1 inhib: -3.9; HSF1 activator: 5.0; Calb FLC: -3.1; T cruzi inh: 6.6; HIF act: -0.2

How did Cc1ccc(CN2CCN(CC(=O)N=Nc3c(O)[nH]c4ccccc34)CC2)cc1 do in these assays?
HSF1 inhib: 6.3; HSF1 activator: 8.5; Calb FLC: -3.2; T cruzi inh: 57.7*; HIF act: -0.4

What do the screens show for `Cn1c(=NC(=O)CS(=O)(=O)c2ccccc2)sc2ccccc21`?
HSF1 inhib: 22.5; HSF1 activator: 29.1; Calb FLC: -2.7; T cruzi inh: 4.4; HIF act: 2.3

What do the screens show for `C(C#CCCCCCCCCC[n+]1ccccc1)#CCCCCCCCCC[n+]1ccccc1`?
HSF1 inhib: -4.7; HSF1 activator: 11.4; Calb FLC: 110.1*; T cruzi inh: 8.2; HIF act: 0.3

How did CCN(CC)c1ncnc2c1cnn2Cc1ccc(C)cc1 do in these assays?
HSF1 inhib: 4.6; HSF1 activator: -5.5; Calb FLC: -0.4; T cruzi inh: 2.8; HIF act: -0.5

How did COc1ccc(CC(=O)N/N=C(\C)CC(=O)Nc2ccc3c(c2)OCCO3)cc1OC do in these assays?
HSF1 inhib: 3.1; HSF1 activator: -18.5; Calb FLC: 2.2; T cruzi inh: -11.1; HIF act: -0.2

How did CCOC(=O)C1=C(C)NC(=O)NC1c1ccc(N2CCC(c3ccccc3)=N2)cc1 (stereo not given) do in these assays?
HSF1 inhib: 27.0; HSF1 activator: 67.0*; Calb FLC: 0.2; T cruzi inh: 44.8; HIF act: -0.5

Results for CCN(CC)S(=O)(=O)c1ccc2c(c1)nc(SCC(=O)NC1CC1)n2-c1ccccc1OC ?
HSF1 inhib: 15.7; HSF1 activator: 56.2*; Calb FLC: -3.2; T cruzi inh: 12.8; HIF act: -1.1

What do the screens show for `COc1cc(C(c2nnnn2C2CCCC2)N2CCN(C(=O)c3ccco3)CC2)cc(OC)c1OC` (stereo not given)?
HSF1 inhib: -0.1; HSF1 activator: -18.7; Calb FLC: 5.2; T cruzi inh: -7.1; HIF act: -0.3

Results for CCC(Sc1nc2ccccc2s1)C(=O)Nc1nnc(C)s1 (stereo not given) ?
HSF1 inhib: 2.7; HSF1 activator: 27.9; Calb FLC: 1.3; T cruzi inh: 5.9; HIF act: 0.2

What do the screens show for `Cc1cc(C)cc(N(CC(=O)NCCSCc2ccccc2)S(C)(=O)=O)c1`?
HSF1 inhib: 3.1; HSF1 activator: 11.2; Calb FLC: inconclusive; T cruzi inh: -4.9; HIF act: 0.4

How did CC1CCCCN1S(=O)(=O)c1ccc(S(=O)(=O)N(Cc2ccccc2)Cc2ccco2)cc1 (stereo not given) do in these assays?
HSF1 inhib: 3.1; HSF1 activator: -1.4; Calb FLC: -3.3; T cruzi inh: 71.1*; HIF act: -0.5

Results for COc1cccc(/C=N/NC(=O)CSc2ccccc2C)c1O ?
HSF1 inhib: 6.9; HSF1 activator: 15.6; Calb FLC: 68.4; T cruzi inh: -3.1; HIF act: 12.1*

What do the screens show for `COc1ccc(CC(=O)Nc2ccc(S(=O)(=O)Nc3onc(C)c3C)cc2)cc1OC`?
HSF1 inhib: -3.1; HSF1 activator: -4.5; Calb FLC: 20.1; T cruzi inh: 2.9; HIF act: -0.7

How did CCN(CC)c1ccc(/C=N/NC(=O)c2nnn(-c3nonc3N)c2C(C)C)c(O)c1 do in these assays?
HSF1 inhib: -5.7; HSF1 activator: 5.1; Calb FLC: inconclusive; T cruzi inh: 27.6; HIF act: 89.4*

What do the screens show for `Cc1ccc(N2CCN(C(=S)Nc3ccccc3C)CC2)cc1`?
HSF1 inhib: -0.8; HSF1 activator: -5.3; Calb FLC: 1.6; T cruzi inh: 4.3; HIF act: 0.4

How did COCc1cc(CN2CCCC(CNC(=O)c3ccc(F)cc3)C2)ccc1OC (stereo not given) do in these assays?
HSF1 inhib: 2.3; HSF1 activator: 6.4; Calb FLC: 1.5; T cruzi inh: 80.8*; HIF act: -0.1

What do the screens show for `CCOc1ccc(C(=O)NCCc2cnc[nH]2)cc1`?
HSF1 inhib: -5.3; HSF1 activator: -30.1; Calb FLC: -1.1; T cruzi inh: 50.2; HIF act: 0.8

What do the screens show for `CC(Cc1ccccn1)NC(=O)CCc1nnc(C2CCCCC2)o1` (stereo not given)?
HSF1 inhib: -0.5; HSF1 activator: 10.2; Calb FLC: 4.5; T cruzi inh: 0.0; HIF act: 0.0

What do the screens show for `CC12CCC(C(=O)NNc3ccc([N+](=O)[O-])cc3)(OC1=O)C2(C)C` (stereo not given)?
HSF1 inhib: 0.8; HSF1 activator: 3.0; Calb FLC: -9.0; T cruzi inh: -6.1; HIF act: -0.7
